Experimental data taken from ChEMBL document CHEMBL5058577, “EUbOPEN Chemogenomics Library 2 (Multiplex)” (2022).

Tested on: Fibroblast
Test: Multiplex assay against human fibroblast
Type: toxicity, cell-based
Procedure, shortened: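 Tubulin, mitochondrial-mass and membrane-permeability phenotypes are per cents of healthy-nucleus cells. Cells were gated by CellPathfinder machine learning into Hoechst high-intensity objects or normal cells, normal cells into healthy, pyknosed or fragmented nuclei, and pyknosed cells into mitotic or apoptotic. Before that, live cells stained at seeding with Hoechst33342, BioTracker Green Microtubule Cytoskeleton Dye, MitoTracker Red and Annexin V Alexa Fluor 680 were imaged on a CQ1 microscope at 37°C and 5% CO2 after compound addition.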

[1] = 12 h, 1 µM, compound concentration 1 uM, replicate 1
[2] = 12 h, 1 µM, compound concentration 1 uM, replicate 2
[3] = 12 h, 10 µM, compound concentration 10 uM, replicate 1
[4] = 12 h, 10 µM, compound concentration 10 uM, replicate 2
[5] = 24 h, 1 µM, compound concentration 1 uM, replicate 1
[6] = 24 h, 1 µM, compound concentration 1 uM, replicate 2
[7] = 24 h, 10 µM, compound concentration 10 uM, replicate 1
[8] = 24 h, 10 µM, compound concentration 10 uM, replicate 2
[9] = 48 h, 1 µM, compound concentration 1 uM, replicate 1
[10] = 48 h, 1 µM, compound concentration 1 uM, replicate 2
[11] = 48 h, 10 µM, compound concentration 10 uM, replicate 1
[12] = 48 h, 10 µM, compound concentration 10 uM, replicate 2

COc1ccc2[nH]c(I)c(CCNC(C)=O)c2c1 [IODOMELATONIN]
Population Apoptotic (%) [1]: 53%
Population Fragmented Nuclei (%) [1]: 15%
Population Healthy Nuclei (%) [1]: 64%
Population Hoechst High Intensity Objects (%) [1]: 2%
Population Membrane Permeable-Phenotype (%) [1]: 4%
Population Mitochondria Different-Phenotype (%) [1]: 4%
Population Mitotic Cells (%) [1]: 46%
Population Normal (%) [1]: 97%
Population Pyknosed Nuclei (%) [1]: 19%
Population Tubulin-Different-Phenotype (%) [1]: 28%
Total Cell Count [1]: 137
Population Apoptotic (%) [2]: 32%
Population Fragmented Nuclei (%) [2]: 23%
Population Healthy Nuclei (%) [2]: 60%
Population Hoechst High Intensity Objects (%) [2]: 5%
Population Membrane Permeable-Phenotype (%) [2]: 7%
Population Mitochondria Different-Phenotype (%) [2]: 3%
Population Mitotic Cells (%) [2]: 68%
Population Normal (%) [2]: 94%
Population Pyknosed Nuclei (%) [2]: 15%
Population Tubulin-Different-Phenotype (%) [2]: 33%
Total Cell Count [2]: 173
Population Apoptotic (%) [3]: 35%
Population Fragmented Nuclei (%) [3]: 14%
Population Healthy Nuclei (%) [3]: 64%
Population Hoechst High Intensity Objects (%) [3]: 2%
Population Membrane Permeable-Phenotype (%) [3]: 2%
Population Mitochondria Different-Phenotype (%) [3]: 6%
Population Mitotic Cells (%) [3]: 64%
Population Normal (%) [3]: 97%
Population Pyknosed Nuclei (%) [3]: 21%
Population Tubulin-Different-Phenotype (%) [3]: 20%
Total Cell Count [3]: 148
Population Apoptotic (%) [4]: 30%
Population Fragmented Nuclei (%) [4]: 38%
Population Healthy Nuclei (%) [4]: 44%
Population Hoechst High Intensity Objects (%) [4]: 3%
Population Membrane Permeable-Phenotype (%) [4]: 5%
Population Mitochondria Different-Phenotype (%) [4]: 0%
Population Mitotic Cells (%) [4]: 69%
Population Normal (%) [4]: 96%
Population Pyknosed Nuclei (%) [4]: 17%
Population Tubulin-Different-Phenotype (%) [4]: 43%
Total Cell Count [4]: 157
Population Apoptotic (%) [5]: 62%
Population Fragmented Nuclei (%) [5]: 16%
Population Healthy Nuclei (%) [5]: 63%
Population Hoechst High Intensity Objects (%) [5]: 0%
Population Membrane Permeable-Phenotype (%) [5]: 0%
Population Mitochondria Different-Phenotype (%) [5]: 7%
Population Mitotic Cells (%) [5]: 37%
Population Normal (%) [5]: 99%
Population Pyknosed Nuclei (%) [5]: 20%
Population Tubulin-Different-Phenotype (%) [5]: 27%
Total Cell Count [5]: 134
Population Apoptotic (%) [6]: 57%
Population Fragmented Nuclei (%) [6]: 26%
Population Healthy Nuclei (%) [6]: 57%
Population Hoechst High Intensity Objects (%) [6]: 5%
Population Membrane Permeable-Phenotype (%) [6]: 6%
Population Mitotic Cells (%) [6]: 42%
Population Normal (%) [6]: 94%
Population Pyknosed Nuclei (%) [6]: 15%
Population Tubulin-Different-Phenotype (%) [6]: 39%
Total Cell Count [6]: 176
Population Apoptotic (%) [7]: 35%
Population Fragmented Nuclei (%) [7]: 16%
Population Healthy Nuclei (%) [7]: 58%
Population Hoechst High Intensity Objects (%) [7]: 2%
Population Membrane Permeable-Phenotype (%) [7]: 1%
Population Mitochondria Different-Phenotype (%) [7]: 4%
Population Mitotic Cells (%) [7]: 64%
Population Normal (%) [7]: 97%
Population Pyknosed Nuclei (%) [7]: 24%
Population Tubulin-Different-Phenotype (%) [7]: 30%
Total Cell Count [7]: 143
Population Apoptotic (%) [8]: 24%
Population Fragmented Nuclei (%) [8]: 38%
Population Healthy Nuclei (%) [8]: 41%
Population Hoechst High Intensity Objects (%) [8]: 4%
Population Membrane Permeable-Phenotype (%) [8]: 10%
Population Mitochondria Different-Phenotype (%) [8]: 1%
Population Mitotic Cells (%) [8]: 75%
Population Normal (%) [8]: 95%
Population Pyknosed Nuclei (%) [8]: 20%
Population Tubulin-Different-Phenotype (%) [8]: 40%
Total Cell Count [8]: 149
Population Apoptotic (%) [9]: 76%
Population Fragmented Nuclei (%) [9]: 16%
Population Healthy Nuclei (%) [9]: 64%
Population Hoechst High Intensity Objects (%) [9]: 3%
Population Membrane Permeable-Phenotype (%) [9]: 0%
Population Mitochondria Different-Phenotype (%) [9]: 4%
Population Mitotic Cells (%) [9]: 23%
Population Normal (%) [9]: 96%
Population Pyknosed Nuclei (%) [9]: 18%
Population Tubulin-Different-Phenotype (%) [9]: 22%
Total Cell Count [9]: 147
Population Apoptotic (%) [10]: 42%
Population Fragmented Nuclei (%) [10]: 30%
Population Healthy Nuclei (%) [10]: 55%
Population Hoechst High Intensity Objects (%) [10]: 4%
Population Membrane Permeable-Phenotype (%) [10]: 5%
Population Mitochondria Different-Phenotype (%) [10]: 0%
Population Mitotic Cells (%) [10]: 57%
Population Normal (%) [10]: 95%
Population Pyknosed Nuclei (%) [10]: 13%
Population Tubulin-Different-Phenotype (%) [10]: 40%
Total Cell Count [10]: 163
Population Apoptotic (%) [11]: 60%
Population Fragmented Nuclei (%) [11]: 29%
Population Healthy Nuclei (%) [11]: 56%
Population Hoechst High Intensity Objects (%) [11]: 7%
Population Membrane Permeable-Phenotype (%) [11]: 1%
Population Mitochondria Different-Phenotype (%) [11]: 1%
Population Mitotic Cells (%) [11]: 40%
Population Normal (%) [11]: 92%
Population Pyknosed Nuclei (%) [11]: 13%
Population Tubulin-Different-Phenotype (%) [11]: 22%
Total Cell Count [11]: 159
Population Apoptotic (%) [12]: 38%
Population Fragmented Nuclei (%) [12]: 48%
Population Healthy Nuclei (%) [12]: 38%
Population Hoechst High Intensity Objects (%) [12]: 2%
Population Membrane Permeable-Phenotype (%) [12]: 10%
Population Mitochondria Different-Phenotype (%) [12]: 5%
Population Mitotic Cells (%) [12]: 61%
Population Normal (%) [12]: 98%
Population Pyknosed Nuclei (%) [12]: 12%
Population Tubulin-Different-Phenotype (%) [12]: 57%
Total Cell Count [12]: 150
